Experimental data as given in ChEMBL document CHEMBL4138199, “Microwave-promoted facile access to 4-aminoquinoline-phthalimides: Synthesis and anti-plasmodial evaluation” (Eur J Med Chem, 2018).

Tests used:
[1] = test system: Plasmodium falciparum; test: Antiplasmodial activity against ring-stage of chloroquine-resistant/mefloquine-sensitive Plasmodium falciparum W2 assessed as parasite growth inhibition after 48 hrs by YOYO-1 dye-based flow cytometric method; type: functional, organism-based; settings: W2, 48 h
Method in brief: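 Parasites grown in RPMI-1640 with 10% human serum and synchronized with 5% D-sorbitol. Ring-stage cultures exposed 48 h to graded compound levels (DMSO ≤0.1%), then fixed 48 h in 1% formaldehyde/PBS pH 7.4 at room temperature. Stained with 1 nM YOYO-1 in 0.1% Triton X-100/PBS; parasitemia by flow cytometry. IC50 from non-linear fit of % control parasitemia, duplicate experiments.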

[2] = test system: J774; test: Cytotoxicity against mouse J774 cells assessed as decrease in cell survival after 24 hrs by fluorimetric method; type: cell-based; settings: J774, 24 h
Method in brief: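 J774 murine macrophages grown in DMEM with 10% de-complemented fetal calf serum under 5% CO2. Fluorescence read at 540 nm excitation and 590 nm emission. Percent survival is compound-well fluorescence divided by that of control wells with cells in a DMSO dilution series (1% to 0.03125% v/v).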

[3] = Selectivity index, ratio of IC50 for mouse J774 cells to IC50 for ring-stage of chloroquine-resistant/mefloquine-sensitive Plasmodium falciparum W2; type: toxicity; settings: read-out: Ratio IC50

| Structure (SMILES) | IC50 [1] [µM] | IC50 [2] [µM] | selectivity ratio [3] |
| --- | --- | --- | --- |
| O=C1c2ccc(F)cc2C(=O)N1CCCNc1ccnc2cc(Cl)ccc12 | 1.19 | – | – |
| O=C1c2ccccc2C(=O)N1CCNc1ccnc2cc(Cl)ccc12 | 1.11 | – | – |
| O=C1c2cccc(F)c2C(=O)N1CCNc1ccnc2cc(Cl)ccc12 | 4.73 | – | – |
| O=C1c2cccc(F)c2C(=O)N1CCCCCCNc1ccnc2cc(Cl)ccc12 | 0.24 | – | – |
| O=C1c2c(Br)c(Br)c(Br)c(Br)c2C(=O)N1CCNc1ccnc2cc(Cl)ccc12 | 0.4 | – | – |
| O=C1c2ccccc2C(=O)N1CCCCCCNc1ccnc2cc(Cl)ccc12 | 0.11 | 14.3 | 130 |
| O=C1c2c(Br)c(Br)c(Br)c(Br)c2C(=O)N1CCCNc1ccnc2cc(Cl)ccc12 | 3.76 | – | – |
| O=C1c2cccc(F)c2C(=O)N1CCCNc1ccnc2cc(Cl)ccc12 | 3.96 | – | – |
| O=C1c2cccc([N+](=O)[O-])c2C(=O)N1CCNc1ccnc2cc(Cl)ccc12 | 7.55 | – | – |
| O=C1c2c(Cl)c(Cl)c(Cl)c(Cl)c2C(=O)N1CCCCNc1ccnc2cc(Cl)ccc12 | 0.27 | – | – |
| O=C1c2ccc(F)cc2C(=O)N1CCCCCCCCNc1ccnc2cc(Cl)ccc12 | 0.17 | – | – |
| O=C1c2ccc(F)cc2C(=O)N1CCNc1ccnc2cc(Cl)ccc12 | 4.56 | – | – |
| O=C1c2ccccc2C(=O)N1CCCNc1ccnc2cc(Cl)ccc12 | 1.51 | – | – |
| O=C1c2ccccc2C(=O)N1CCCCCCCCNc1ccnc2cc(Cl)ccc12 | 0.14 | – | – |
| O=C1c2ccc(F)cc2C(=O)N1CCCCNc1ccnc2cc(Cl)ccc12 | 0.42 | – | – |
| O=C1c2ccccc2C(=O)N1CCCCNc1ccnc2cc(Cl)ccc12 | 0.37 | – | – |
| O=C1c2c(Br)c(Br)c(Br)c(Br)c2C(=O)N1CCCCNc1ccnc2cc(Cl)ccc12 | 0.19 | – | – |
| O=C1c2cccc(F)c2C(=O)N1CCCCCCCCNc1ccnc2cc(Cl)ccc12 | 0.12 | 28.2 | 235 |
| O=C1c2c(Cl)c(Cl)c(Cl)c(Cl)c2C(=O)N1CCCCCCNc1ccnc2cc(Cl)ccc12 | 0.46 | – | – |
| O=C1c2c(Br)c(Br)c(Br)c(Br)c2C(=O)N1CCCCCCNc1ccnc2cc(Cl)ccc12 | 0.1 | 29.1 | 291 |
| O=C1c2c(Cl)c(Cl)c(Cl)c(Cl)c2C(=O)N1CCNc1ccnc2cc(Cl)ccc12 | 0.21 | – | – |
| O=C1c2cccc(F)c2C(=O)N1CCCCNc1ccnc2cc(Cl)ccc12 | 0.64 | – | – |
| O=C1c2c(Cl)c(Cl)c(Cl)c(Cl)c2C(=O)N1CCCNc1ccnc2cc(Cl)ccc12 | 0.57 | – | – |
| O=C1c2cccc([N+](=O)[O-])c2C(=O)N1CCCCCCNc1ccnc2cc(Cl)ccc12 | 0.15 | – | – |
| O=C1c2ccc(F)cc2C(=O)N1CCCCCCNc1ccnc2cc(Cl)ccc12 | 0.12 | 15.2 | 126 |
| C[C@@H]1CC[C@H]2[C@@H](C)C(=O)O[C@@H]3O[C@@]4(C)CC[C@@H]1[C@]32OO4 [ARTEMISININ] | 0.007 | – | – |
